Active and inactive are the calls of the source. No cut-off for these calls is given here.
Assays:
J82 [1] = assay: Cell cycle arrest in cisplatin resistant human J82 cells assessed as accumulation at G1 phase at 10 uM incubated for 24 hrs by propidium iodide staining based flow cytometry (reference value: 78.1%); assay type: functional
Method in brief: (§1)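 After 24 h exposure, cells washed in ice-cold PBS. About 2 million cells fixed in cold 70% ethanol at −20 °C for at least 24 h. Stained with 0.1% Triton X-100, 200 µg/ml RNase A and 20 µg/ml propidium iodide in PBS, 15 min at 37 °C in the dark. DNA content read by flow cytometry with doublet discrimination. Medium as untreated control, paclitaxel as G2/M control. Three independent experiments.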

A2780 [2] = assay: Induction of apoptosis in human A2780 cells assessed as increase in caspase 3 cleavage at 5 uM incubated for 24 hrs by proteome profiler analysis; assay type: functional, cell-based
Method in brief: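 A2780 and A2780CisR cells treated 24 h with 5 µM PXA; apoptosis-related proteins profiled with a human apoptosis antibody array following kit instructions.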

J82 [3] = assay: Cell cycle arrest in human J82 cells assessed as accumulation at G1 phase at 10 uM incubated for 24 hrs by propidium iodide staining based flow cytometry (reference value: 69.6%); assay type: functional; method in brief: as §1
A2780cisR [4] = assay: Cell cycle arrest in human A2780cisR cells assessed as accumulation at G1 phase incubated for 24 hrs by propidium iodide staining based flow cytometry; assay type: functional; method in brief: as §1
MDA-MB-231 = assay: Potency index, ratio of cisplatin IC50 to compound IC50 for antiproliferative activity in human MDA-MB-231 cells assessed as reduction in cell viability incubated for 72 hrs by MTT assay; assay type: functional
Method in brief: (§2)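 Cells seeded in 96-well plates overnight, exposed 72 h to increasing concentrations. MTT (5 mg/ml) added for 15 min, formazan dissolved in DMSO, absorbance read at 544 nm with 690 nm background subtracted. IC50 is the concentration reducing signal by 50%. Three independent experiments in triplicate. CisR sublines made by weekly intermittent cisplatin exposure for 24–30 weeks.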

HCT-116 = assay: Potency index, ratio of cisplatin IC50 to compound IC50 for antiproliferative activity in human HCT116 cells assessed as reduction in cell viability incubated for 72 hrs by MTT assay; assay type: functional; method in brief: as §2
J82 [5] = assay: Induction of apoptosis in human J82 cells assessed as depolarization of mitochondrial membrane potential incubated for 1 hr by TMRE staining based flow cytometry; assay type: functional, cell-based
Method in brief: (§3)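 Cells seeded overnight; complete medium swapped for FBS-free medium just before treatment to avoid TMRE ester cleavage. Exposure to PXA for 1 h, 2 h or 24 h. TMRE staining 20 min, cells collected by trypsinisation, ΔΨm read by flow cytometry. Medium served as negative control, 20 µM CCCP as positive control. Mean ± SEM reported.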

CAL-27 = assay: Potency index, ratio of cisplatin IC50 to compound IC50 for antiproliferative activity in human CAL27 cells assessed as reduction in cell viability incubated for 72 hrs by MTT assay; assay type: functional; method in brief: as §2
A2780 [6] = assay: Induction of apoptosis in human A2780 cells assessed as increase in intracellular calcium level at 1 and 30 uM incubated for 30 mins by fluorimetry; assay type: functional, cell-based
Method in brief: (§4)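 Cells seeded in 96-well plates overnight, washed twice with Krebs-HEPES buffer, loaded 1 h at 37 °C in the dark with Oregon Green BAPTA-1 AM (final 3 µM) and Pluronic F-127. Buffer replaced, PXA added, fluorescence at 544 nm recorded for 30 min, with or without 1 mM extracellular Ca2+. Three experiments, mean ± SEM.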

A2780 [7] = assay: Induction of apoptosis in human A2780 cells assessed as accumulation in subG1 phase incubated for 24 hrs by propidium iodide staining based flow cytometry; assay type: functional, cell-based
Method in brief: (§5)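 Cells plated in 24-well plates (about 100,000/well) for one day, then treated 24 h. Where used, caspase inhibitor Q-VD-OPh (20 µM) was added 1 h before. Cells lysed in hypotonic buffer (0.1% sodium citrate, 0.1% Triton X-100, 100 µg/ml propidium iodide) overnight at 4 °C in the dark. Sub-G1 fraction read by flow cytometry. Medium control, cisplatin positive control.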

A2780cisR [8] = assay: Induction of apoptosis in human A2780cisR cells assessed as increase in activation of caspase 3/7 at 10 uM incubated for 24 hrs by hoechst 33342 staining based fluorescence microscopy (reference value: 0.8%); assay type: functional
A2780 [9] = assay: Induction of apoptosis in human A2780 cells assessed as accumulation in subG1 phase incubated for 24 hrs by propidium iodide staining based flow cytometry (reference value: 10%); assay type: functional; method in brief: as §5
A2780 [10] = assay: Induction of apoptosis in human A2780 cells assessed as depolarization of mitochondrial membrane potential incubated for 1 hr by TMRE staining based flow cytometry; assay type: functional, cell-based; method in brief: as §3
A2780 [11] = assay: Cell cycle arrest in human A2780 cells assessed as accumulation at G1 phase at 5 uM incubated for 24 hrs by propidium iodide staining based flow cytometry (reference value: 61.8%); assay type: functional; method in brief: as §1
A2780 [12] = assay: Ratio of IC50 for antiproliferative activity in human A2780 cells assessed as reduction in cell viability incubated for 24 hrs by MTT assay to IC50 for antiproliferative activity in human A2780 cells assessed as reduction in cell viability incubated for 72 hrs by MTT assay; assay type: functional
Method in brief: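 MTT assay as for the viability IC50s (overnight seeding, MTT 15 min, DMSO solubilisation, 544/690 nm), with PXA incubation for 24 h versus 72 h. IC50 is the concentration giving a 50% signal decrease. At least three independent experiments.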

J82 [13] = assay: Induction of apoptosis in human J82 cells assessed as mitochondrial membrane potential at 1 uM incubated for 2 hrs by hoechst 33342 staining based fluorescence microscopy; assay type: functional, cell-based
Method in brief: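 J82 cells treated 2 h with PXA, then labelled 20 min with TMRE plus Hoechst 33342. ΔΨm read by high-content fluorescence imaging. Untreated medium and 20 µM CCCP served as controls.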

A2780 [14] = assay: Effect on ROS generation in human A2780 cells at 316 nM incubated for 18 hrs by H2DCFDA staining based flow cytometry; assay type: functional, cell-based
Method in brief: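 Cells plated in 24-well plates (about 150,000/well) overnight, then exposed 18 h. Washed and moved to phenol red-free, serum-free RPMI-1640, then loaded with 10 µM H2DCF-DA for 30 min at 37 °C in the dark. One aliquot read directly, the other after 250 µM H2O2 for 1 h at 37 °C. DCF fluorescence read by flow cytometry. Three independent experiments.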

A2780cisR [15] = assay: Reduction of H2O2-induced ROS generation in human A2780cisR cells at 316 nM incubated for 18 hrs by H2DCFDA staining based flow cytometry; assay type: functional, cell-based
Method in brief: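 Cells plated overnight in growth medium (approx. 150,000 cells/well), exposed to compound for 18 h. Then washed with PBS and moved to phenol red-free RPMI-1640 without FBS or antibiotics. Loaded with 10 µM H2DCF-DA, 30 min, 37 °C, dark. One aliquot then given 250 µM H2O2 for 1 h at 37 °C in the dark. DCF fluorescence read by flow cytometry; three independent experiments.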

A2780 [16] = assay: Induction of apoptosis in human A2780 cells assessed as depolarization of mitochondrial membrane potential incubated for 2 hrs by TMRE staining based flow cytometry; assay type: functional, cell-based; method in brief: as §3
A2780cisR [17] = assay: Induction of apoptosis in human A2780cisR cells assessed as increase in intracellular calcium level at 10 to 30 uM incubated for 30 mins in presence of 1 mM extracellular calcium by fluorimetry; assay type: functional, cell-based; method in brief: as §4

`CC(=O)OC[C@]12Oc3c(-c4ccc(O)c5c4O[C@@]4(COC(C)=O)C(=C(O)C[C@@H](C)[C@H]4OC(C)=O)C5=O)ccc(O)c3C(=O)C1=C(O)C[C@@H](C)[C@H]2OC(C)=O` [PHOMOXANTHONE A] was tested, and the Activity (J82 [1]) was 81.2%, the Activity (A2780 [2]) was “Active” and the Activity (J82 [3]) was 70.9%. For the same molecule, the Activity (A2780cisR [4]) was “Dose-dependent effect”, the “Ratio IC50” value (MDA-MB-231) was 2 - 10 and the “Ratio IC50” value (HCT-116) was 2 - 10. The Activity (J82 [5]) was “Dose-dependent effect”, the IC50 (J82 [5]; J82, 1 h) was 3.75 µM and the “Ratio IC50” value (CAL-27) was 2 - 10. For the same molecule, the Activity (A2780 [6]) was “Active”, the Activity (A2780 [7]) was “Dose-dependent effect” and the Activity (A2780cisR [8]) was 71%. The Activity (A2780 [9]) was 70%, the Activity (A2780 [10]) was “Dose-dependent effect” and the IC50 (A2780 [10]; A2780, 1 h) was 1010 nM. The Activity (A2780 [11]) was 75.9%, the “Ratio IC50” value (A2780 [12]) was 2.5 and the Activity (J82 [13]) was “inactive”. The Activity (A2780 [14]) was “inactive”, the inhibition (A2780cisR [15]) was “inactive” and the Activity (A2780 [16]) was “Dose-dependent effect”. For the same molecule, the IC50 (A2780 [16]; A2780, 2 h) was 750 nM and the Activity (A2780cisR [17]) was “Active”.

— ChEMBL document CHEMBL4396943, “The tetrahydroxanthone-dimer phomoxanthone A is a strong inducer of apoptosis in cisplatin-resistant solid cancer cells” (Bioorg Med Chem, 2019)
